Assay results taken from publication PMC7816766 (Journal of Medicinal Chemistry, 2020).

Legend:
STAT1:STAT1 homodimers = target: T1, STAT1:STAT1 homodimers (Mus musculus, UniProt P42225); assay type: biochemical; settings: 10 µM, MGFe probe (Fig. S6)
T1 sequence (P42225 2-749 limits assumed): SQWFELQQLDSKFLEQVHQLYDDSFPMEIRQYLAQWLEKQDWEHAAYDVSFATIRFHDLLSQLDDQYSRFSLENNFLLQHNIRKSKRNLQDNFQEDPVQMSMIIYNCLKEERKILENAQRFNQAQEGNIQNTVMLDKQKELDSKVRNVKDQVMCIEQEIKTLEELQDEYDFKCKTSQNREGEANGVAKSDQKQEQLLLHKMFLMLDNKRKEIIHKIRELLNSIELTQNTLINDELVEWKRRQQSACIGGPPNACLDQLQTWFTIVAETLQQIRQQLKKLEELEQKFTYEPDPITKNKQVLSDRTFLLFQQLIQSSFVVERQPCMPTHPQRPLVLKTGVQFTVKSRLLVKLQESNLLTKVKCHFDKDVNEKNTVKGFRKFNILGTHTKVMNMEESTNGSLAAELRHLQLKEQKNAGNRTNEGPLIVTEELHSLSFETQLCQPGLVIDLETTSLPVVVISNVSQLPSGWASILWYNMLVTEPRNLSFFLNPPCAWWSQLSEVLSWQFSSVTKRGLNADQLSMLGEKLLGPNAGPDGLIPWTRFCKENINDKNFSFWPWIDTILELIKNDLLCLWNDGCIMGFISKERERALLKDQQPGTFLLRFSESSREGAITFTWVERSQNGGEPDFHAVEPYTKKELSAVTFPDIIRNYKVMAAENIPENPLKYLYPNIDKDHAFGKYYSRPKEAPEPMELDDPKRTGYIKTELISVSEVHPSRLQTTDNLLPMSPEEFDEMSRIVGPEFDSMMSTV

STAT5:STAT5 homodimers = assay type: biochemical; settings: 10 µM, MGFe probe (Fig. S6)
[1] = tested on: MDA-MB-231 or MDA-MB-468 cells; experiment: Cell viability/growth of breast cancer cells harboring active STAT3; assay type: cell-based, human; settings: for activity against breast cancer cells: up to 10 μM; for viability, anchorage-dependent and independent growth, and colony formation: at 1 μM or less
MDA-MB-231 cells = experiment: Clonogenic; assay type: cell-based, human; settings: treated once
In short: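 Cells were seeded as single-cell cultures at 250 cells per well. They were treated once the next day with test compound at 0–1 μM and cultured until large colonies were visible. Colonies were stained with crystal violet for 4 h and photographed. Data came from three independent determinations.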

[2] = cited from earlier work

O=C(O)c1ccc(N(Cc2ccc(C3CCOCC3)cc2)C(=O)[C@H]2CCN2S(=O)(=O)c2c(F)c(F)c(F)c(F)c2F)cc1O [Compound 5g]
effect on DNA-binding activity of STAT1:STAT1 homodimers (STAT1:STAT1 homodimers): minimal effect
effect on DNA-binding activity of STAT5:STAT5 homodimers (STAT5:STAT5 homodimers): minimal effect

O=C(O)c1cc(F)c(N(Cc2ccc(C3CCCCC3)cc2)C(=O)[C@H]2CCN2S(=O)(=O)c2c(F)c(F)c(F)c(F)c2F)cc1O [Compound 5i]
effect on DNA-binding activity of STAT1:STAT1 homodimers (STAT1:STAT1 homodimers): minimal effect
effect on DNA-binding activity of STAT5:STAT5 homodimers (STAT5:STAT5 homodimers): minimal effect

O=C(NO)c1ccc(N(Cc2ccc(C3CCCCC3)cn2)C(=O)[C@H]2CCN2S(=O)(=O)c2c(F)c(F)c(F)c(F)c2F)c(F)c1 [Compound 8l]
activity against breast cancer cells [1]: weakly active

O=C(NO)c1ccc(N(Cc2ccc(C3CCCCC3)cc2)C(=O)[C@H]2CCN2S(=O)(=O)c2c(F)c(F)c(F)c(F)c2F)c(F)c1 [Compound 8f]
effect on DNA-binding activity of STAT1:STAT1 homodimers (STAT1:STAT1 homodimers): minimal effect
effect on DNA-binding activity of STAT5:STAT5 homodimers (STAT5:STAT5 homodimers): minimal effect

COC(=O)c1ccc(N(Cc2cnc(C3CCCCC3)cn2)C(=O)[C@H]2CCN2S(=O)(=O)c2c(F)c(F)c(F)c(F)c2F)c(F)c1 [Compound 7e]
viability, anchorage-dependent and independent growth, and colony formation [1]: strongly inhibited
inhibition of colony formation (MDA-MB-231 cells; 0.5 μM): minimal to moderate inhibition of colony formation
inhibition of colony formation (MDA-MB-231 cells; 1 μM): near-complete inhibition

O=C(O)c1ccc(N(Cc2ccc(C3CCOCC3)nc2)C(=O)[C@H]2CCN2S(=O)(=O)c2c(F)c(F)c(F)c(F)c2F)cc1O [Compound 5n]
effect on DNA-binding activity of STAT1:STAT1 homodimers (STAT1:STAT1 homodimers): minimal effect
effect on DNA-binding activity of STAT5:STAT5 homodimers (STAT5:STAT5 homodimers): minimal effect

O=C(O)c1ccc(N(Cc2ccc(C3CCCCC3)cc2)C(=O)[C@H]2CCN2S(=O)(=O)c2c(F)c(F)c(F)c(F)c2F)cc1O [Compound 5a, (R)-4-(N-(4-cyclohexylbenzyl)-1-((perfluorophenyl)sulfonyl)azetidine-2-carboxamido)-2-hydroxybenzoic acid]
activity against breast cancer cells [1]: no activity

COC(=O)c1ccc(N(Cc2cnc(C3CCCCC3)cn2)C(=O)[C@H]2CCN2S(=O)(=O)c2c(F)c(F)c(F)c(F)c2F)cc1O [Compound 7f]
viability, anchorage-dependent and independent growth, and colony formation [1]: strongly inhibited
inhibition of colony formation (MDA-MB-231 cells; 0.5 μM): minimal to moderate inhibition of colony formation
inhibition of colony formation (MDA-MB-231 cells; 1 μM): significant inhibition

O=C(NO)c1ccc(N(Cc2ccc(C3CCCCC3)cc2)C(=O)[C@H]2CCN2S(=O)(=O)c2c(F)c(F)c(F)c(F)c2F)cc1O [Compound 8d]
effect on DNA-binding activity of STAT1:STAT1 homodimers (STAT1:STAT1 homodimers): minimal effect
effect on DNA-binding activity of STAT5:STAT5 homodimers (STAT5:STAT5 homodimers): minimal effect

CN(CC(=O)N(Cc1ccc(C2CCCCC2)cc1)c1ccc(C(=O)NO)cc1)S(=O)(=O)c1c(F)c(F)c(F)c(F)c1F [SH5-07]
cellular activities of parent lead compounds [2]: 3.8 µM

O=C(O)c1ccc(N(Cc2ccc(C3CCCCC3)nc2)C(=O)[C@H]2CCN2S(=O)(=O)c2c(F)c(F)c(F)c(F)c2F)cc1O [Compound 5m]
effect on DNA-binding activity of STAT1:STAT1 homodimers (STAT1:STAT1 homodimers): minimal effect
effect on DNA-binding activity of STAT5:STAT5 homodimers (STAT5:STAT5 homodimers): minimal effect

CN(CC(=O)N(Cc1ccc(C2CCCCC2)cc1)c1ccc(C(=O)O)c(O)c1)S(=O)(=O)c1c(F)c(F)c(F)c(F)c1F [BP-1-102]
cellular activities of parent lead compounds [2]: 10 to 20 µM

CN(CC(=O)N(Cc1ccc(C2CCCCC2)cc1)c1ccc(C(=O)O)cc1)S(=O)(=O)c1c(F)c(F)c(F)c(F)c1F [SH4-54]
cellular activities of parent lead compounds [2]: 4.5 µM

O=C(O)c1ccc(N(Cc2ccc(C3CCCC3)cc2)C(=O)[C@H]2CCN2S(=O)(=O)c2c(F)c(F)c(F)c(F)c2F)cc1O [Compound 5e]
effect on DNA-binding activity of STAT1:STAT1 homodimers (STAT1:STAT1 homodimers): minimal effect
effect on DNA-binding activity of STAT5:STAT5 homodimers (STAT5:STAT5 homodimers): minimal effect
